Experimental findings from ChEMBL document CHEMBL1125389, “Synthesis and use of 3-amino-4-phenyl-2-piperidones and 4-amino-2-benzazepin-3-ones as conformationally restricted phenylalanine isosteres in renin inhibitors” (J Med Chem, 1992) are described below.

This assay addresses T1, Renin (Homo sapiens, UniProt P00797).
T1 sequence (P00797 whole entry): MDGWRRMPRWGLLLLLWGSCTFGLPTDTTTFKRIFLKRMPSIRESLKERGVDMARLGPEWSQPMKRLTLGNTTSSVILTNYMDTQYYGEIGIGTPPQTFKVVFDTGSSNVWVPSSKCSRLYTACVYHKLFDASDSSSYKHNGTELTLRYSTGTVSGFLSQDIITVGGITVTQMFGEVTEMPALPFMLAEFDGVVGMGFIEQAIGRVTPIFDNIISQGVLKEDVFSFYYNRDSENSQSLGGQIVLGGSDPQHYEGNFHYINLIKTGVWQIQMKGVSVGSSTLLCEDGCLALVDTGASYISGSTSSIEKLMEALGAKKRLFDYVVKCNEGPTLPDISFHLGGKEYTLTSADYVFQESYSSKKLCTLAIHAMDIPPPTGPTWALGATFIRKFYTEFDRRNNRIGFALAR
Put plainly: Compound was evaluated for the inhibition of human plasma renin at pH 7.4. The assay is classed as cell-free. The method in brief:
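Human plasma renin activity measured by radioimmunoassay of generated angiotensin I, run in phosphate buffer at pH 7.4 and 37 °C. IC50 is the mean of three determinations.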
The term IC50 denotes the concentration that gives 50% inhibition. In turn, `CCCCNC(=O)[C@@H](C[C@H](O)[C@H](CC1CCCCC1)NC(=O)[C@H](CCCC)N1Cc2ccccc2C[C@H](N2C(=O)c3ccccc3C2=O)C1=O)C(C)C` gave an IC50 of more than 20000 nM.

Turning to `CCCCNC(=O)[C@@H](C[C@H](O)[C@H](CC1CCCCC1)NC(=O)[C@H](CCCC)NC(=O)C(Cc1ccccc1)NC(C)=O)C(C)C` (stereo not given in full), inhibition was half-maximal at 0.84 nM (IC50).

The molecule `CCCCNC(=O)[C@@H](C[C@H](O)[C@H](CC1CCCCC1)NC(=O)[C@H](CCCC)NC(=O)C(Cc1ccccc1)NC(=O)OC(C)(C)C)C(C)C` (stereo not given in full) came in with an IC50 of 2.1 nM.

Turning to `CCCCNC(=O)[C@@H](C[C@H](O)[C@H](CC1CCCCC1)NC(=O)[C@H](CCCC)N1CC[C@@H](c2ccccc2)[C@H](NC(=O)OC(C)(C)C)C1=O)C(C)C`, the IC50 was found to be 5910 nM.

As for `CCCCNC(=O)[C@@H](C[C@H](O)[C@H](CC1CCCCC1)NC(=O)[C@H](CCCC)N1Cc2ccccc2C[C@H](NC(=O)OC(C)(C)C)C1=O)C(C)C`, the IC50 stood at 1730 nM.

For `CCCCNC(=O)[C@@H](C[C@H](O)[C@H](CC1CCCCC1)NC(=O)[C@H](CCCC)N1Cc2ccccc2C[C@H](N)C1=O)C(C)C`, inhibition was half-maximal at 2040 nM (IC50).

Regarding `CCCCNC(=O)[C@@H](C[C@H](O)[C@H](CC1CCCCC1)NC(=O)[C@H](CCCC)NC(=O)C(Cc1ccccc1)N1C(=O)c2ccccc2C1=O)C(C)C` (stereo not given in full), the IC50 is 87 nM.

For the molecule `CCCCNC(=O)[C@@H](C[C@H](O)[C@H](CC1CCCCC1)NC(=O)[C@H](CCCC)N1CC[C@H](c2ccccc2)[C@H](NC(=O)OC(C)(C)C)C1=O)C(C)C`, half-maximal inhibition (IC50) was put at 134 nM.

In turn, `CCCCNC(=O)[C@@H](C[C@H](O)[C@H](CC1CCCCC1)NC(=O)[C@H](CCCC)N1CC[C@H](c2ccccc2)[C@H](NC(C)=O)C1=O)C(C)C` showed an IC50 of 21 nM.

The molecule `CCCCNC(=O)[C@@H](C[C@H](O)[C@H](CC1CCCCC1)NC(=O)[C@H](CCCC)N1Cc2ccccc2C[C@H](NC(C)=O)C1=O)C(C)C` had an IC50 of 210 nM.
